ChEMBL document CHEMBL3120159, “Discovery of 2-pyridone derivatives as potent HIV-1 NNRTIs using molecular hybridization based on crystallographic overlays” (Bioorg Med Chem, 2014)
pEC50, pIC50: −log10 of the molar value.

Assays:
[1] = system: Human immunodeficiency virus 1; test: Antiviral activity against HIV1 RES056 harboring reverse transcriptase K103N/Y181C double mutant infected in human MT4 cells assessed as protection against virus-induced cytopathic effect after 5 days by MTT assay; assay type: functional, organism-based; conditions: Human immunodeficiency virus 1, RES056, MT4, 120 h
How it was run: (§1)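 MT-4 cells, growing exponentially, were spun and resuspended at 6 × 10⁵ cells/mL. They were infected at the start together with compound, given as serial five-fold dilutions in triplicate wells, with mock-infected wells run in parallel. Viability was read by MTT after 5 days. EC₅₀ is the concentration giving 50% protection against viral cytopathic effect.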

[2] = Cytotoxicity against human MT4 cells after 5 days by MTT assay; assay type: cell-based
How it was run: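 Exponentially growing MT-4 cells resuspended at 6 × 10⁵ cells/mL and exposed to serial five-fold compound dilutions in triplicate, mock-infected alongside infected wells. Viability read by MTT assay at day 5. CC₅₀ = concentration reducing mock-infected cell viability by 50%.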

[3] = Selectivity index, ratio of CC50 for human MT4 cells to EC50 for HIV1 RES056; assay type: toxicity, cell-based; conditions: read-out: Ratio CC50/EC50
How it was run: (§2)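 Selectivity index is CC₅₀/EC₅₀. Both values come from the same MTT assay in MT-4 cells: mock-infected and virus-infected (100-300 CCID₅₀) wells were run in parallel and read at day 5.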

[4] = Selectivity index, ratio of CC50 for human MT4 cells to EC50 for HIV2 ROD; assay type: toxicity, cell-based; conditions: read-out: Ratio CC50/EC50; how it was run: as §2
[5] = system: Human immunodeficiency virus 1; test: Antiviral activity against HIV1 3B harboring wild type reverse transcriptase infected in human MT4 cells assessed as protection against virus-induced cytopathic effect after 5 days by MTT assay; assay type: functional, organism-based; conditions: Human immunodeficiency virus 1, 3B, MT4, 120 h; how it was run: as §1
[6] = system: Human immunodeficiency virus 2; test: Antiviral activity against HIV2 ROD infected in human MT4 cells assessed as protection against virus-induced cytopathic effect after 5 days by MTT assay; assay type: functional, organism-based; conditions: Human immunodeficiency virus 2, ISOLATE ROD, MT4, 120 h
How it was run: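 MT-4 cells resuspended at 6 × 10⁵ cells/mL after centrifugation at 200 g for 5 min. HIV-2 (ROD) added at 100-300 CCID₅₀. Test compound given as serial five-fold dilutions, triplicate wells. Viability of infected cells measured spectrophotometrically by MTT after 5 days. EC₅₀ = concentration giving 50% protection against viral cytopathic effect.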

[7] = Selectivity index, ratio of CC50 for human MT4 cells to EC50 for HIV1 3B; assay type: toxicity, cell-based; conditions: read-out: Ratio CC50/EC50; how it was run: as §2
[8] = system: Human immunodeficiency virus 1; test: Antiviral activity against HIV1 harboring reverse transcriptase K101N/Y181C double mutant infected in human MT4 cells; assay type: functional, organism-based; conditions: Human immunodeficiency virus 1, MT4
[9] = system: Human immunodeficiency virus 1; test: Antiviral activity against HIV1 harboring reverse transcriptase K101N mutant infected in human MT4 cells; assay type: functional, organism-based; conditions: Human immunodeficiency virus 1, MT4
[10] = system: Human immunodeficiency virus 1; test: Antiviral activity against HIV1 harboring reverse transcriptase Y181C mutant infected in human MT4 cells; assay type: functional, organism-based; conditions: Human immunodeficiency virus 1, MT4
[11] = system: Human immunodeficiency virus 1; test: Antiviral activity against HIV1 harboring wild type reverse transcriptase infected in human MT4 cells; assay type: functional, organism-based; conditions: Human immunodeficiency virus 1, MT4
[12] = target: Human immunodeficiency virus type 1 reverse transcriptase (Human immunodeficiency virus 1, UniProt Q72547); test: Inhibition of HIV1 reverse transcriptase assessed as inhibition of biotinylated dUTP incorporation after 1 hr by ELISA
How it was run: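 Recombinant HIV-1 RT kit (colorimetric ELISA). Poly(A)·oligo(dT)₁₅ template/primer with DIG-dUTP, biotin-dUTP and dTTP, ±inhibitor, 1 h at 37 °C. Product captured on streptavidin plate (1 h, 37 °C), then anti-DIG-POD (1 h, 37 °C), ABTS developed at 25 °C, A405 read. IC₅₀ = concentration inhibiting biotin-dUTP incorporation by 50%.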

Structure (SMILES): Cc1cc(C)c(Oc2cc(Nc3ccc(C#N)cc3)[nH]c(=O)c2I)c(C)c1
- pEC50 [1]: < 4.47
- CC50 at 120 h [2]: 34 µM
- selectivity ratio [3]: < 1
- selectivity ratio [4]: < 1
- pEC50 [5]: 5.25
- pEC50 [6]: < 4.47
- selectivity ratio [7]: 6

Structure (SMILES): Cc1cc(C)cc(Oc2cc(Nc3ccc(C#N)cc3)[nH]c(=O)c2I)c1
- CC50 at 120 h [2]: 24 µM
- selectivity ratio [4]: < 1
- pEC50 [5]: < 4.62
- pEC50 [6]: < 4.62
- selectivity ratio [7]: < 1

Structure (SMILES): Cc1cccc(C)c1Oc1cc(Nc2ccc(C#N)cc2)[nH]c(=O)c1
- pEC50 [1]: < 4.44
- CC50 at 120 h [2]: 36 µM
- selectivity ratio [3]: < 1
- selectivity ratio [4]: < 1
- pEC50 [5]: 5.85
- pEC50 [6]: < 4.44
- selectivity ratio [7]: 26

Structure (SMILES): Cc1cccc(C)c1Oc1cc(Nc2ccc(C#N)cc2)[nH]c(=O)c1Br
- pEC50 [1]: < 4.20
- CC50 at 120 h [2]: 63 µM
- selectivity ratio [3]: < 1
- selectivity ratio [4]: < 1
- pEC50 [5]: 5.44
- pEC50 [6]: < 4.20
- selectivity ratio [7]: 17

Structure (SMILES): Cc1cc(C#N)cc(C)c1Oc1cc(Nc2ccc(C#N)cc2)[nH]c(=O)c1Cl
- pEC50 [1]: < 3.50
- CC50 at 120 h [2]: > 319 µM
- selectivity ratio [3]: 1
- selectivity ratio [4]: 1
- pEC50 [5]: 5.14
- pEC50 [6]: < 3.50
- selectivity ratio [7]: > 44

Structure (SMILES): Cc1cc(C#N)cc(C)c1Oc1nc(Nc2ccc(C#N)cc2)nc(N)c1Br [ETRAVIRINE]
- pEC50 [8]: 8.37
- pEC50 [9]: 8.92

Structure (SMILES): Cc1cc(C)c(Oc2cc(Nc3ccc(C#N)cc3)[nH]c(=O)c2Cl)c(C)c1
- pEC50 [1]: < 3.48
- CC50 at 120 h [2]: > 329 µM
- selectivity ratio [3]: 1
- selectivity ratio [4]: 1
- pEC50 [5]: 5.03
- pEC50 [6]: < 3.48
- selectivity ratio [7]: > 35

Structure (SMILES): Cc1cccc(C)c1Oc1cc(Nc2ccc(C#N)cc2)[nH]c(=O)c1I
- pEC50 [1]: < 4.55
- CC50 at 120 h [2]: 28 µM
- selectivity ratio [3]: < 1
- selectivity ratio [4]: < 1
- pEC50 [5]: 5.77
- pEC50 [6]: < 4.55
- selectivity ratio [7]: 16

Structure (SMILES): Cc1cc(C)c(Oc2cc(Nc3ccc(C#N)cc3)[nH]c(=O)c2Br)c(C)c1
- pEC50 [1]: < 3.53
- CC50 at 120 h [2]: > 294 µM
- selectivity ratio [3]: 1
- selectivity ratio [4]: 1
- pEC50 [5]: 4.49
- pEC50 [6]: < 3.53
- selectivity ratio [7]: > 9

Structure (SMILES): Cc1cc(C#N)cc(C)c1Oc1cc(Nc2ccc(C#N)cc2)[nH]c(=O)c1I
- pEC50 [1]: < 3.59
- CC50 at 120 h [2]: > 259 µM
- selectivity ratio [3]: 1
- selectivity ratio [4]: 1
- pEC50 [5]: 5.54
- pEC50 [6]: < 3.59
- selectivity ratio [7]: > 89

Structure (SMILES): Cc1cc(/C=C/C#N)cc(C)c1Nc1ccnc(Nc2ccc(C#N)cc2)n1 [RILPIVIRINE]
- pEC50 [9]: 9.52

Structure (SMILES): CC(C)Nc1cccnc1N1CCN(C(=O)c2cc3cc(NS(C)(=O)=O)ccc3[nH]2)CC1 [DELAVIRDINE]
- pEC50 [1]: < 4.44
- CC50 at 120 h [2]: > 36 µM
- pEC50 [5]: 6.04
- selectivity ratio [7]: > 40

Structure (SMILES): Cc1ccc(Nc2cc(Oc3c(C)cc(C)cc3C)cc(=O)[nH]2)cc1
- pEC50 [1]: < 4.43
- CC50 at 120 h [2]: 37 µM
- selectivity ratio [3]: < 1
- selectivity ratio [4]: < 1
- pEC50 [5]: 5.85
- pEC50 [6]: < 4.43
- selectivity ratio [7]: 26

Structure (SMILES): Cc1ccnc2c1NC(=O)c1cccnc1N2C1CC1 [NEVIRAPINE]
- CC50 at 120 h [2]: > 15 µM

Structure (SMILES): Cc1cc(C)cc(Oc2c(CSCc3ccco3)c(C)[nH]c(=O)c2I)c1
- pEC50 [10]: 8.30
- pEC50 [8]: 8.40
- pEC50 [9]: 9.00
- pEC50 [11]: 8.70

Structure (SMILES): COc1cc(Oc2c(C)cc(C)cc2C)cc(Nc2ccc(C#N)cc2)n1
- pEC50 [1]: < 4.54
- CC50 at 120 h [2]: 29 µM
- selectivity ratio [3]: < 1
- selectivity ratio [4]: < 1
- pEC50 [5]: 6.08
- pEC50 [6]: < 4.54
- selectivity ratio [7]: 35

Structure (SMILES): Cc1cc(C)c(Oc2cc(Nc3ccc([N+](=O)[O-])cc3)[nH]c(=O)c2)c(C)c1
- pEC50 [1]: < 4.59
- CC50 at 120 h [2]: 26 µM
- selectivity ratio [3]: < 1
- selectivity ratio [4]: < 1
- pEC50 [5]: 5.85
- pEC50 [6]: < 4.59
- selectivity ratio [7]: 19

Structure (SMILES): COc1cc(Oc2c(C)cc(C)cc2C)cc(Nc2ccc(C)cc2)n1
- CC50 at 120 h [2]: 35 µM
- selectivity ratio [4]: < 1
- pEC50 [5]: < 4.46
- pEC50 [6]: < 4.46
- selectivity ratio [7]: < 1

Structure (SMILES): Cc1cc(C)cc(Oc2cc(Nc3ccc(C#N)cc3)[nH]c(=O)c2)c1
- CC50 at 120 h [2]: 46 µM
- selectivity ratio [4]: < 1
- pEC50 [5]: < 4.34
- pEC50 [6]: < 4.34
- selectivity ratio [7]: < 1

Structure (SMILES): Cc1cc(C)c(Oc2cc(Nc3ccc(C#N)cc3)[nH]c(=O)c2)c(C)c1
- pEC50 [1]: < 4.49
- pIC50 [12]: 4.41
- CC50 at 120 h [2]: 32 µM
- selectivity ratio [3]: < 1
- selectivity ratio [4]: < 1
- pEC50 [5]: 6.43
- pEC50 [6]: < 4.49
- selectivity ratio [7]: 87

Structure (SMILES): Cc1cc(C#N)cc(C)c1Oc1cc(Nc2ccc(C#N)cc2)[nH]c(=O)c1Br
- pEC50 [1]: < 3.54
- CC50 at 120 h [2]: > 287 µM
- selectivity ratio [3]: 1
- selectivity ratio [4]: 1
- pEC50 [5]: 5.92
- pEC50 [6]: < 3.54
- selectivity ratio [7]: > 244

Structure (SMILES): Cc1cccc(C)c1Oc1cc(Nc2ccc(C#N)cc2)[nH]c(=O)c1Cl
- pEC50 [1]: < 4.54
- CC50 at 120 h [2]: 29 µM
- selectivity ratio [3]: < 1
- selectivity ratio [4]: < 1
- pEC50 [5]: 5.62
- pEC50 [6]: < 4.54
- selectivity ratio [7]: 12

Structure (SMILES): COc1cc(Oc2c(C)cc(C)cc2C)cc(Nc2ccc([N+](=O)[O-])cc2)n1
- CC50 at 120 h [2]: 7.2 µM
- selectivity ratio [4]: < 1
- pEC50 [5]: < 5.14
- pEC50 [6]: < 5.14
- selectivity ratio [7]: < 1

Structure (SMILES): Cc1cc(C)cc(Oc2cc(Nc3ccc(C#N)cc3)[nH]c(=O)c2Br)c1
- CC50 at 120 h [2]: 19 µM
- selectivity ratio [4]: < 1
- pEC50 [5]: < 4.72
- pEC50 [6]: < 4.72
- selectivity ratio [7]: < 1

Structure (SMILES): Cc1cc(C)cc(Oc2cc(Nc3ccc(C#N)cc3)[nH]c(=O)c2Cl)c1
- CC50 at 120 h [2]: 21 µM
- selectivity ratio [4]: < 1
- pEC50 [5]: < 4.68
- pEC50 [6]: < 4.68
- selectivity ratio [7]: < 1

Structure (SMILES): COc1cc(Oc2c(C)cccc2C)cc(Nc2ccc(C#N)cc2)n1
- CC50 at 120 h [2]: 8.5 µM
- selectivity ratio [4]: < 1
- pEC50 [5]: < 5.07
- pEC50 [6]: < 5.06
- selectivity ratio [7]: < 1

Structure (SMILES): COc1cc(Oc2c(C)cc(C#N)cc2C)cc(Nc2ccc(C#N)cc2)n1
- pEC50 [1]: < 3.83
- CC50 at 120 h [2]: > 147 µM
- selectivity ratio [3]: 1
- selectivity ratio [4]: ≤ 1
- pEC50 [5]: 6.15
- pEC50 [6]: < 3.83
- selectivity ratio [7]: ≥ 211

Structure (SMILES): Cc1cc(C#N)cc(C)c1Oc1cc(Nc2ccc(C#N)cc2)[nH]c(=O)c1
- pEC50 [1]: < 4.60
- pIC50 [12]: 5.28
- CC50 at 120 h [2]: 25 µM
- selectivity ratio [3]: < 1
- selectivity ratio [4]: < 1
- pEC50 [5]: 6.82
- pEC50 [6]: < 4.60
- selectivity ratio [7]: 166

Structure (SMILES): COc1cc(Oc2cc(C)cc(C)c2)cc(Nc2ccc(C#N)cc2)n1
- CC50 at 120 h [2]: 20 µM
- selectivity ratio [4]: < 1
- pEC50 [5]: < 4.70
- pEC50 [6]: < 4.70
- selectivity ratio [7]: < 1
